Measurements as given in publication PMC5832441 (Nature, 2017).

What was measured:
[1] = test system: calcitonin receptor (CTR); assay: Whole cell radioligand competition binding with 125I-sCT; parameters: species or system human; settings: competition with 125I-sCT(8-32), N130D mutant; five independent experiments
Summary of the method: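 Cos7 cells in DMEM/10% FBS, transiently transfected with PEI (DNA:PEI 1:6 in 150mM NaCl, 15 min) and seeded at 3 × 10⁴/well for 48 h at 37°C, 5% CO₂. Total binding: 0.05 nM ¹²⁵I-sCT(8-32) alone. Nonspecific binding: co-incubation with 1 μM sCT(8-32). Each experiment normalised to its own specific binding.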

[2] = test system: HA-FLAG-3C-CTR-3C-8xHis CTR with Gs protein heterotrimer; assay: [35S]GTPγS binding on CTR expressed in insect cells; assay type: biochemical, human; settings: insect cell membranes, absence and presence of Gs heterotrimer; four independent experiments
[3] = test system: calcitonin receptor (CTR); assay: cAMP accumulation in transfected COS7 or 3T3-FlpIn cells; assay type: cell-based, human
Summary of the method: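 COS7 or 3T3-FlpIn cells transfected with PEI (DNA:PEI 1:6 in 150mM NaCl, 15 min), plated at 3 × 10⁴/well and held 48 h at 37°C, 5% CO₂. Signals converted to cAMP using a parallel standard curve, then normalised to 100 μM forskolin within each cell line. For efficacy, Black-Leff operational model (Logτ_c) applied, corrected for cell-surface expression.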

[4] = test system: calcitonin receptor (CTR); assay: ERK1/2 phosphorylation; assay type: cell-based, human; settings: H302A mutant, 3T3-FlpIn cells; four independent experiments in duplicate
Summary of the method: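 3T3-FlpIn cells grown in DMEM with 10% v/v FBS at 37°C. Transient transfection used PEI; DNA and PEI in 150mM NaCl were combined 1:6 and left 15 min before adding to the cell suspension. Cells were plated at 3 × 10⁴/well and held 48 h at 37°C, 5% CO₂ before the pERK1/2 AlphaScreen read.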

[5] = test system: CTR; settings: cited from earlier work
[6] = cell surface ELISA to N-terminal epitope tag; settings: glycan lost; control: WT CTR

With salmon calcitonin [sCT] the “sCT affinity at N130D CTR compared to WT” value [1] was “reduced affinity”, the “G protein activation via GTPγS binding, sCT concentration response” value [2] was “can robustly activate Gs” and the “sCT-mediated cAMP efficacy at Δ414 CTR” value ([3]; COS7 cells, truncation after Trp413, 5 independent experiments in duplicate) was “no effect on receptor function”. The “sCT potency in cAMP production at H302A CTR” value ([3]; H302A mutant, 3T3-FlpIn cells, four independent experiments in duplicate) was “reduced potency”, the “sCT potency in cAMP accumulation at N130D CTR relative to WT” value ([3]; N130D mutant, five independent experiments) was “reduce the potency” and the “sCT potency in phosphorylation of ERK1/2 at H302A CTR” value [4] was “reduced potency”. For the same molecule, the off-rate [5] was “very slow off-rate”.

B1: calcitonin receptor (CTR): N28D (protein)
parent chain: MRFTFTSRCLALFLLLNHPTPILPAFSNQTYPTIEPKPFLYVVGRKKMMDAQYKCYDRMQQLPAYQGEGPYCNRTWDGWLCWDDTPAGVLSYQFCPDYFPDFDPSEKVTKYCDEKGVWFKHPENNRTWSNYTMCNAFTPEKLKNAYVLYYLAIVGHSLSIFTLVISLGIFVFFRSLGCQRVTLHKNMFLTYILNSMIIIIHLVEVVPNGELVRRDPVSCKILHFFHQYMMACNYFWMLCEGIYLHTLIVVAVFTEKQRLRWYYLLGWGFPLVPTTIHAITRAVYFNDNCWLSVETHLLYIIHGPVMAALVVNFFFLLNIVRVLVTKMRETHEAESHMYLKAVKATMILVPLLGIQFVVFPWRPSNKMLGKIYDYVMHSLIHFQGFFVATIYCFCNNEVQTTVKRQWAQFKIQWNQRWGRRPSNRSARAAAAAAEAGDIPIYICHQELRNEPANNQGEESAEIIPLNIIEQESSA
In the case of B1, the expression_or_secretion [6] is reported as “no change”.

B2: calcitonin receptor (CTR): N73D (protein)
parent chain: B1 parent chain
For B2, the expression_or_secretion [6] was “no change”.

B3: calcitonin receptor (CTR): N125D (protein)
parent chain: B1 parent chain
With B3 the expression_or_secretion [6] was “no change”.

B4: calcitonin receptor (CTR): N130D (protein)
parent chain: B1 parent chain
With B4 the expression_or_secretion [6] was “no change”.
